ChEMBL document CHEMBL3797186, “Single Residue Substitutions That Confer Voltage-Gated Sodium Ion Channel Subtype Selectivity in the NaV1.7 Inhibitory Peptide GpTx-1” (J Med Chem, 2016)
Positions of bridges follow the written chain, without caps; N, C: chain ends. Non-standard residues stand in square brackets, D forms with d. Residues, ends and D or L forms follow the SMILES beside them. 1Nal = N[C@@H](Cc1cccc2ccccc12)C(=O)O

Key:
[1] = target: Sodium channel protein type 9 subunit alpha (Homo sapiens, UniProt Q15858); assay: Inhibition of human Nav1.7 expressed in HEK293 cells assessed as inward peak current by ion-works quattro patch clamp electrophysiology method; type: cell-based
[2] = target: Sodium channel protein type 5 subunit alpha (Homo sapiens, UniProt Q14524); assay: Inhibition of human Nav1.5 expressed in HEK293 cells assessed as inward peak current by ion-works quattro patch clamp electrophysiology method; type: cell-based
Summary of the method: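 Stable HEK293 line expressing human NaV1.5, recorded by population patch clamp on the IonWorks Quattro.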

Chain of Sodium channel protein type 9 subunit alpha (Q15858 whole entry): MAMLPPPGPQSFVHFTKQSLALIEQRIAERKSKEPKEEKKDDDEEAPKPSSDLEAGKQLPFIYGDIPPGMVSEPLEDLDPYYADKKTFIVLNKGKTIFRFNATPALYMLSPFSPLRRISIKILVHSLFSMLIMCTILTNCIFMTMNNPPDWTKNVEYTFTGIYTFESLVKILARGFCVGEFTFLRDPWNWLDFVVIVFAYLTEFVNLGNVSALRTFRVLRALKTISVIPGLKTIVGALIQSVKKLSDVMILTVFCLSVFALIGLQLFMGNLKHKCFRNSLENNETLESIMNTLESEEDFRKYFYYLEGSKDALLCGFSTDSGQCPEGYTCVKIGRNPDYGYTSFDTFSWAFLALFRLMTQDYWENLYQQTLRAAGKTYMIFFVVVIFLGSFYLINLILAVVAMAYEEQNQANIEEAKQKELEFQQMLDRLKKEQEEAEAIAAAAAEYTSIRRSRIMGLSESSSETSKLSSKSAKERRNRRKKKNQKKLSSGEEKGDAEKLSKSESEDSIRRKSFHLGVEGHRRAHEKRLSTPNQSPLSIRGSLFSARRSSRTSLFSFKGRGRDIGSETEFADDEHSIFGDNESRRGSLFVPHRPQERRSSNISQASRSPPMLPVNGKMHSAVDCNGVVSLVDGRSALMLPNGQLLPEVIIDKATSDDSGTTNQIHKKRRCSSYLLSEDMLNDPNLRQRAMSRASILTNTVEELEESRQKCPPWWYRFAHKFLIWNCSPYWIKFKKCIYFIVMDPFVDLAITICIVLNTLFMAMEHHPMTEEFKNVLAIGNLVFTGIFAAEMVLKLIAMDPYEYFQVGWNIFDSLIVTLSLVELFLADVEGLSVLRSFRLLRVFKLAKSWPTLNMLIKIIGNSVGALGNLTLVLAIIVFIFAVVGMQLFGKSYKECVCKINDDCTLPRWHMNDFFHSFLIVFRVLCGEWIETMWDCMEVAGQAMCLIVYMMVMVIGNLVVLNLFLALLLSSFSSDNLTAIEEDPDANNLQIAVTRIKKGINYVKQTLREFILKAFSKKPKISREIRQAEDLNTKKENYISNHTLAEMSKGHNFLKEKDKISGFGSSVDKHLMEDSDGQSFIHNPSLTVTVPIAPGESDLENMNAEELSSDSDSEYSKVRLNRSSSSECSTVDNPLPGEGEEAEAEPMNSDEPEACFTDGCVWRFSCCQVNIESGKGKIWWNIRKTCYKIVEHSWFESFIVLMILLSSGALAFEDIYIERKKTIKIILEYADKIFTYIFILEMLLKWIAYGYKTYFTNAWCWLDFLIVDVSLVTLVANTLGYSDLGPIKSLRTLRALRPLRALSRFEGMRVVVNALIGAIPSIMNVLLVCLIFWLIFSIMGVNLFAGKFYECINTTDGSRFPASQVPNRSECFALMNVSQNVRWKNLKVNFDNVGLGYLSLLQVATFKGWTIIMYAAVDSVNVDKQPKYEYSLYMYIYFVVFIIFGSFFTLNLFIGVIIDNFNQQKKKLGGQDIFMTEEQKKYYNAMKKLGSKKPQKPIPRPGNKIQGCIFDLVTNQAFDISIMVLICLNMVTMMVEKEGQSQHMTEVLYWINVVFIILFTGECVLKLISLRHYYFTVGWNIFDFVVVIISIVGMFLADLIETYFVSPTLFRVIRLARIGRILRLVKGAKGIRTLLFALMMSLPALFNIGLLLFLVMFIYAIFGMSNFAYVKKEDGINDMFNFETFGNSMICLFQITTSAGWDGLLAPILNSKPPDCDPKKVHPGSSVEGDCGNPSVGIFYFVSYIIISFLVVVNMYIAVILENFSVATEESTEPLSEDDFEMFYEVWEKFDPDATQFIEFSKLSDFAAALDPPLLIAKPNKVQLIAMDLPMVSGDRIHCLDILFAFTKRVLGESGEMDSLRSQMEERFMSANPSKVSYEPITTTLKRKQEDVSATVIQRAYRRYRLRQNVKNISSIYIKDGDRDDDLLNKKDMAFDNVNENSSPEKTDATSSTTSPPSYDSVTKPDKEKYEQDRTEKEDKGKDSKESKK
Chain of Sodium channel protein type 5 subunit alpha (Q14524 whole entry): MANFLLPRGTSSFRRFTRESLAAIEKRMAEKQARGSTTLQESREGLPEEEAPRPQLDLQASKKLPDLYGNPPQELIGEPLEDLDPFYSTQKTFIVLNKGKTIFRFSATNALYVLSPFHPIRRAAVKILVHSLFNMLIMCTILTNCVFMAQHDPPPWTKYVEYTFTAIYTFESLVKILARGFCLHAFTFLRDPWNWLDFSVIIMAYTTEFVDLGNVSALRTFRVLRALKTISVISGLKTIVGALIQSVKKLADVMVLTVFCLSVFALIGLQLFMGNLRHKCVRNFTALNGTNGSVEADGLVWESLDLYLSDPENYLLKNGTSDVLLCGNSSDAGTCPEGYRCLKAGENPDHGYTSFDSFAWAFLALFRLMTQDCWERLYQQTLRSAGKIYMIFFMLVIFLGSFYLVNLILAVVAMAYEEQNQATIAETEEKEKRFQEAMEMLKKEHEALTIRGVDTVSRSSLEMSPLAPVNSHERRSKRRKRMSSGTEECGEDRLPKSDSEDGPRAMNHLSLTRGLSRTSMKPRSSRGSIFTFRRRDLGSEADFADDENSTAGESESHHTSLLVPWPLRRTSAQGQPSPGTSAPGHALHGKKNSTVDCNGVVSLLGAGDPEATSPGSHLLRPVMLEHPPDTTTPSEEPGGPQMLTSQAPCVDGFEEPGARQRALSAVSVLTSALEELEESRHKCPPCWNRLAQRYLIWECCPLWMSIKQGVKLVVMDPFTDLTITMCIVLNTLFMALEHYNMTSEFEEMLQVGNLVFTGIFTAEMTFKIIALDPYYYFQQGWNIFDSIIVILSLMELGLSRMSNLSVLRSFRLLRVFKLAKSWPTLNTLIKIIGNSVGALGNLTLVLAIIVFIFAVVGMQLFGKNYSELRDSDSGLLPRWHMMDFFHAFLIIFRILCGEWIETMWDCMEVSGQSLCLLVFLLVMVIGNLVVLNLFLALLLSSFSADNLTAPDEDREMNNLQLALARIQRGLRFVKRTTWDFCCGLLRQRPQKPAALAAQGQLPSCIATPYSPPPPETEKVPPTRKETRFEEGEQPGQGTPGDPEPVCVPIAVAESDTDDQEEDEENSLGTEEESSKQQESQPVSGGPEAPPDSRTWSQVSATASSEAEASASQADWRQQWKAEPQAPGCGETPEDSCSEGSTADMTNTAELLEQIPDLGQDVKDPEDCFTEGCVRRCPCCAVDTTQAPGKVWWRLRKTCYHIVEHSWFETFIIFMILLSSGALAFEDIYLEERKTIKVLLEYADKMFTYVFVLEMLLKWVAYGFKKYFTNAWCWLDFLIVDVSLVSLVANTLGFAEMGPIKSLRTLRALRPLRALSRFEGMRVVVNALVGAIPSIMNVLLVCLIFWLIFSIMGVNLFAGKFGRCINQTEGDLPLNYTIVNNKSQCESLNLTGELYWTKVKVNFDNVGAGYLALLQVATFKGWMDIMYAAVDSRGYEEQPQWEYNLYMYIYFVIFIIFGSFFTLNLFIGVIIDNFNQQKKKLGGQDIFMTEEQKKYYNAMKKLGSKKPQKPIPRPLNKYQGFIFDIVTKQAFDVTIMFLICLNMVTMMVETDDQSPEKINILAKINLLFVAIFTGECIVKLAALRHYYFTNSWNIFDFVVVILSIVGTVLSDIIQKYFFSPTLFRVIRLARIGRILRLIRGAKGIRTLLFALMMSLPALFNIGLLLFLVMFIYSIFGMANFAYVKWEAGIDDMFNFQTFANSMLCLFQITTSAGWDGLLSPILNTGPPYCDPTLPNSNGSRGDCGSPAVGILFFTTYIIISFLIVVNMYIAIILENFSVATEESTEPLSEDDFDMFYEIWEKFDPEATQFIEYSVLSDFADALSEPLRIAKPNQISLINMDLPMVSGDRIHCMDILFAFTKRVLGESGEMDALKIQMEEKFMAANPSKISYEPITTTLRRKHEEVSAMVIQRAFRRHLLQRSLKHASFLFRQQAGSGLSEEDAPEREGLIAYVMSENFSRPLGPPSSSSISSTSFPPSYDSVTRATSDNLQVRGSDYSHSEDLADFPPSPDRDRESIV

Compound | IC50 [1] | IC50 [2]
CC[C@H](C)[C@@H]1NC(=O)[C@@H]2CSSC[C@@H]3NC(=O)[C@H](C(C)C)NC(=O)[C@H](CC(C)C)NC(=O)[C@H](CC(N)=O)NC(=O)[C@@H]4CCCN4C(=O)[C@H](CCCNC(=N)N)NC(=O)[C@H](CSSC[C@H](NC(=O)[C@H](CC(=O)O)NC(=O)[C@@H](N)CCCCN)C(=O)N[C@@H](CC(C)C)C(=O)NCC(=O)N[C@@H](Cc4ccccc4)C(=O)N[C@@H](CCSC)C(=O)N[C@@H](CCCNC(=N)N)C(=O)N[C@@H](CCCCN)C(=O)N2)NC(=O)[C@H](CSSC[C@@H](C(=O)N[C@@H](CCCCN)C(=O)N[C@@H](Cc2ccc(O)cc2)C(=O)N[C@H](C(=O)N[C@@H](Cc2ccccc2)C(N)=O)C(C)C)NC(=O)[C@H](Cc2c[nH]c4ccccc24)NC(=O)[C@H](CCCCN)NC(=O)[C@H](Cc2cnc[nH]2)NC(=O)[C@H]([C@@H](C)O)NC(=O)[C@H](CCCNC(=N)N)NC(=O)[C@H](CO)NC3=O)NC(=O)[C@H](CCCCN)NC(=O)[C@H](CC(=O)O)NC(=O)[C@H](CC(N)=O)NC(=O)[C@H](CC(=O)O)NC(=O)[C@@H]2CCCN2C1=O | 0.12 µM | > 5 µM
CC[C@H](C)[C@@H]1NC(=O)[C@@H]2CSSC[C@@H]3NC(=O)[C@H](C(C)C)NC(=O)[C@H](CC(C)C)NC(=O)[C@H](CCC(=O)O)NC(=O)[C@@H]4CCCN4C(=O)[C@H](CCCNC(=N)N)NC(=O)[C@H](CSSC[C@H](NC(=O)[C@@H](N)CC(=O)O)C(=O)N[C@@H](CC(C)C)C(=O)NCC(=O)N[C@@H](Cc4ccccc4)C(=O)N[C@@H](CCSC)C(=O)N[C@@H](CCCNC(=N)N)C(=O)N[C@@H](CCCCN)C(=O)N2)NC(=O)[C@H](CSSC[C@@H](C(=O)N[C@@H](CCCCN)C(=O)N[C@@H](Cc2ccc(O)cc2)C(=O)N[C@H](C(=O)N[C@@H](Cc2ccccc2)C(N)=O)C(C)C)NC(=O)[C@H](Cc2c[nH]c4ccccc24)NC(=O)[C@H](CCCCN)NC(=O)[C@H](Cc2cnc[nH]2)NC(=O)[C@H]([C@@H](C)O)NC(=O)[C@H](CCCNC(=N)N)NC(=O)[C@H](CO)NC3=O)NC(=O)[C@H](CCCCN)NC(=O)[C@H](CC(=O)O)NC(=O)[C@H](CC(N)=O)NC(=O)[C@H](CC(=O)O)NC(=O)[C@@H]2CCCN2C1=O (H-DCLGFMRKCIPDNDKCCRPELVCSRTHKWCKYVF-NH2; disulfide 2-17, 9-23, 16-30) | 1.4 µM | > 5 µM
CC[C@H](C)[C@@H]1NC(=O)[C@@H]2CSSC[C@@H]3NC(=O)[C@H](C(C)C)NC(=O)[C@H](Cc4cccc5ccccc45)NC(=O)[C@H](CC(N)=O)NC(=O)[C@@H]4CCCN4C(=O)[C@H](CCCNC(=N)N)NC(=O)[C@H](CSSC[C@H](NC(=O)[C@@H](N)CC(=O)O)C(=O)N[C@@H](CC(C)C)C(=O)NCC(=O)N[C@@H](Cc4ccccc4)C(=O)N[C@@H](CCSC)C(=O)N[C@@H](CCCNC(=N)N)C(=O)N[C@@H](CCCCN)C(=O)N2)NC(=O)[C@H](CSSC[C@@H](C(=O)N[C@@H](CCCCN)C(=O)N[C@@H](Cc2ccc(O)cc2)C(=O)N[C@H](C(=O)N[C@@H](Cc2ccccc2)C(N)=O)C(C)C)NC(=O)[C@H](Cc2c[nH]c4ccccc24)NC(=O)[C@H](CCCCN)NC(=O)[C@H](Cc2c[nH]cn2)NC(=O)[C@H]([C@@H](C)O)NC(=O)[C@H](CCCNC(=N)N)NC(=O)[C@H](CO)NC3=O)NC(=O)[C@H](CCCCN)NC(=O)[C@H](CC(=O)O)NC(=O)[C@H](CC(N)=O)NC(=O)[C@H](CC(=O)O)NC(=O)[C@@H]2CCCN2C1=O (H-DCLGFMRKCIPDNDKCCRPN[1Nal]VCSRTHKWCKYVF-NH2; disulfide 2-17, 9-23, 16-30) | 0.09 µM | > 5 µM
CSCC[C@@H]1NC(=O)[C@H](Cc2ccccc2)NC(=O)CNC(=O)[C@H](CC(C)C)NC(=O)[C@@H](NC(=O)[C@@H](N)CC(=O)O)CSSC[C@@H]2NC(=O)[C@@H]3CSSC[C@@H](C(=O)N[C@@H](CCCCN)C(=O)N[C@@H](Cc4ccc(O)cc4)C(=O)N[C@H](C(=O)N[C@@H](Cc4ccccc4)C(N)=O)C(C)C)NC(=O)[C@H](Cc4c[nH]c5ccccc45)NC(=O)[C@H](CCCCN)NC(=O)[C@H](Cc4cnc[nH]4)NC(=O)[C@H]([C@@H](C)O)NC(=O)[C@H](CCCNC(=N)N)NC(=O)[C@H](CO)NC(=O)[C@H](CSSC[C@H](NC(=O)[C@H](CCCCN)NC(=O)[C@H](CCCNC(=N)N)NC1=O)C(=O)N[C@@H](Cc1cc4ccccc4[nH]1)C(=O)N1CCC[C@H]1C(=O)N[C@@H](CC(=O)O)C(=O)N[C@@H](CC(N)=O)C(=O)N[C@@H](CC(=O)O)C(=O)N[C@@H](CCCCN)C(=O)N3)NC(=O)[C@H](C(C)C)NC(=O)[C@H](CC(C)C)NC(=O)[C@H](CC(N)=O)NC(=O)[C@@H]1CCCN1C(=O)[C@H](CCCNC(=N)N)NC2=O | 0.13 µM | > 5 µM
CC[C@H](C)[C@@H]1NC(=O)[C@@H]2CSSC[C@@H]3NC(=O)[C@H](C(C)C)NC(=O)[C@H](CC(C)C)NC(=O)[C@H](CC(N)=O)NC(=O)[C@@H]4CCCN4C(=O)[C@H](CCCNC(=N)N)NC(=O)[C@H](CSSC[C@H](NC(=O)[C@@H](N)CC(=O)O)C(=O)N[C@@H](CC(C)C)C(=O)NCC(=O)N[C@@H](Cc4ccccc4)C(=O)N[C@@H](CCSC)C(=O)N[C@@H](CCCNC(=N)N)C(=O)N[C@@H](CCCCN)C(=O)N2)NC(=O)[C@H](CSSC[C@@H](C(=O)N[C@@H](CCCCN)C(=O)N[C@@H](CCC(=O)O)C(=O)N[C@H](C(=O)N[C@@H](Cc2ccccc2)C(N)=O)C(C)C)NC(=O)[C@H](Cc2c[nH]c4ccccc24)NC(=O)[C@H](CCCCN)NC(=O)[C@H](Cc2cnc[nH]2)NC(=O)[C@H]([C@@H](C)O)NC(=O)[C@H](CCCNC(=N)N)NC(=O)[C@H](CO)NC3=O)NC(=O)[C@H](CCCCN)NC(=O)[C@H](CC(=O)O)NC(=O)[C@H](CC(N)=O)NC(=O)[C@H](CC(=O)O)NC(=O)[C@@H]2CCCN2C1=O (H-DCLGFMRKCIPDNDKCCRPNLVCSRTHKWCKEVF-NH2; disulfide 2-17, 9-23, 16-30) | > 5 µM | > 5 µM
CC[C@H](C)[C@@H]1NC(=O)[C@@H]2CSSC[C@@H]3NC(=O)[C@H](C(C)C)NC(=O)[C@H](CC(C)C)NC(=O)[C@H](CC(N)=O)NC(=O)[C@@H]4CCCN4C(=O)[C@H](CCCNC(=N)N)NC(=O)[C@H](CSSC[C@H](NC(=O)[C@@H](N)CC(=O)O)C(=O)N[C@@H](CC(C)C)C(=O)NCC(=O)N[C@@H](Cc4ccccc4)C(=O)N[C@@H](CCCCN)C(=O)N[C@@H](CCCNC(=N)N)C(=O)N[C@@H](CCCCN)C(=O)N2)NC(=O)[C@H](CSSC[C@@H](C(=O)N[C@@H](CCCCN)C(=O)N[C@@H](Cc2ccc(O)cc2)C(=O)N[C@H](C(=O)N[C@@H](Cc2ccccc2)C(N)=O)C(C)C)NC(=O)[C@H](Cc2c[nH]c4ccccc24)NC(=O)[C@H](CCCCN)NC(=O)[C@H](Cc2cnc[nH]2)NC(=O)[C@H]([C@@H](C)O)NC(=O)[C@H](CCCNC(=N)N)NC(=O)[C@H](CO)NC3=O)NC(=O)[C@H](CCCCN)NC(=O)[C@H](CC(=O)O)NC(=O)[C@H](CC(N)=O)NC(=O)[C@H](CC(=O)O)NC(=O)[C@@H]2CCCN2C1=O (H-DCLGFKRKCIPDNDKCCRPNLVCSRTHKWCKYVF-NH2; disulfide 2-17, 9-23, 16-30) | > 5 µM | > 5 µM
CSCC[C@@H]1NC(=O)[C@H](Cc2ccccc2)NC(=O)CNC(=O)[C@H](CC(C)C)NC(=O)[C@@H](NC(=O)[C@@H](N)CC(=O)O)CSSC[C@@H]2NC(=O)[C@@H]3CSSC[C@@H](C(=O)N[C@@H](CCCCN)C(=O)N[C@@H](Cc4ccc(O)cc4)C(=O)N[C@H](C(=O)N[C@@H](Cc4ccccc4)C(N)=O)C(C)C)NC(=O)[C@H](Cc4c[nH]c5ccccc45)NC(=O)[C@H](CCCCN)NC(=O)[C@H](Cc4cnc[nH]4)NC(=O)[C@H]([C@@H](C)O)NC(=O)[C@H](CCCNC(=N)N)NC(=O)[C@H](CO)NC(=O)[C@H](CSSC[C@H](NC(=O)[C@H](CCCCN)NC(=O)[C@H](CCCNC(=N)N)NC1=O)C(=O)N[C@@H](CCCNC(=N)N)C(=O)N1CCC[C@H]1C(=O)N[C@@H](CC(=O)O)C(=O)N[C@@H](CC(N)=O)C(=O)N[C@@H](CC(=O)O)C(=O)N[C@@H](CCCCN)C(=O)N3)NC(=O)[C@H](C(C)C)NC(=O)[C@H](CC(C)C)NC(=O)[C@H](CC(N)=O)NC(=O)[C@@H]1CCCN1C(=O)[C@H](CCCNC(=N)N)NC2=O (H-DCLGFMRKCRPDNDKCCRPNLVCSRTHKWCKYVF-NH2; disulfide 2-17, 9-23, 16-30) | 0.17 µM | > 5 µM
CC[C@H](C)[C@@H]1NC(=O)[C@@H]2CSSC[C@@H]3NC(=O)[C@H](CCCCN)NC(=O)[C@H](CC(C)C)NC(=O)[C@H](CC(N)=O)NC(=O)[C@@H]4CCCN4C(=O)[C@H](CCCNC(=N)N)NC(=O)[C@H](CSSC[C@H](NC(=O)[C@@H](N)CC(=O)O)C(=O)N[C@@H](CC(C)C)C(=O)NCC(=O)N[C@@H](Cc4ccccc4)C(=O)N[C@@H](CCSC)C(=O)N[C@@H](CCCNC(=N)N)C(=O)N[C@@H](CCCCN)C(=O)N2)NC(=O)[C@H](CSSC[C@@H](C(=O)N[C@@H](CCCCN)C(=O)N[C@@H](Cc2ccc(O)cc2)C(=O)N[C@H](C(=O)N[C@@H](Cc2ccccc2)C(N)=O)C(C)C)NC(=O)[C@H](Cc2c[nH]c4ccccc24)NC(=O)[C@H](CCCCN)NC(=O)[C@H](Cc2cnc[nH]2)NC(=O)[C@H]([C@@H](C)O)NC(=O)[C@H](CCCNC(=N)N)NC(=O)[C@H](CO)NC3=O)NC(=O)[C@H](CCCCN)NC(=O)[C@H](CC(=O)O)NC(=O)[C@H](CC(N)=O)NC(=O)[C@H](CC(=O)O)NC(=O)[C@@H]2CCCN2C1=O (H-DCLGFMRKCIPDNDKCCRPNLKCSRTHKWCKYVF-NH2; disulfide 2-17, 9-23, 16-30) | 0.2 µM | > 5 µM
